# According to ChEMBL document CHEMBL4382230, “Structure-activity relationships, biological evaluation and structural studies of novel pyrrolonaphthoxazepines as antitumor agents” (Eur J Med Chem, 2019):
# Activity calls are given as the source filed them. The rule behind the calls is not given here.
# Key:
# HL-60 [1] = assay: Cytotoxicity against human HL60 cells assessed as reduction in cell viability after 72 hrs by alamar blue assay; type: functional, cell-based; settings: HL-60, 72 h
# Procedure, shortened: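 HL-60 at 300,000 cells/ml treated in triplicate with compound or vehicle (0.1% v/v DMSO) for 72 h. Cells then incubated in 10% (v/v) AlamarBlue and fluorescence read at excitation 544 nm, emission 590 nm. IC50 is the mean of at least three separate determinations.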
# Tubulin (Homo sapiens) [2] = molecular target: T1, Tubulin (Homo sapiens) (UniProt P68371+Q9H4B7+P0DPH7+P68366+Q13509+Q71U36+P04350+Q3ZCM7+P07437+P68363+Q9BQE3+Q6PEY2+Q13885+Q9BVA1+Q9BUF5); assay: Inhibition of tubulin (unknown origin) polymerization at 27.5 uM measured over 70 mins by turbidity method; type: protein-complex assay
# Procedure, shortened: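 Tubulin at 25 µM in GAB buffer (10 mM sodium phosphate, 30% glycerol, 1 mM EGTA, 6 mM MgCl2, 1 mM GTP, pH 6.7) with 27.5 µM compound or DMSO vehicle. Turbidity is read at 355 nm for 70 min at 37 °C. Data are normalized to the initial stable absorbance plateau to correct for compound absorbance.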
# [3] = Cytotoxicity against human A2780AD cells after 48 hrs by MTT assay; type: functional, cell-based
# Procedure, shortened: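 Cells seeded at 12,000 to 17,000 per well depending on line, incubated overnight, then given serial dilutions of ligand for 48 h. MTT at 2.5 mg/mL added for 4 h at 37 °C, formazan solubilized overnight (10% SDS, 45% dimethylformamide, pH 5.5), absorbance read at 595/690 nm. IC50 from log-dose response curves; mean ± SE of three independent assays.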
# [4] = Ratio of IC50 for mouse NIH/3T3 cells harboring MDR G185 to IC50 for mouse NIH/3T3 cells
# Procedure, shortened: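 Relative resistance: IC50 in the P-gp overexpressing resistant line divided by IC50 in the parental line. Both IC50s came from the 48 h MTT assay (serial dilutions, absorbance at 595/690 nm, log-dose response curves, three independent assays).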
# HCC827 = assay: Cytotoxicity against human HCC827 cells assessed as reduction in cell survival at 0.1 to 10 uM after 50 to 60 hrs by MTT assay; type: functional, cell-based
# PC-9 [5] = assay: Induction of apoptosis in human PC9 cells assessed as increase in p21 expression at 10 uM after 18 hrs by Western blot analysis; type: functional, cell-based
# Procedure, shortened: (§1)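 PC9 and HCC827 maintained in DMEM with 10% FBS, then exposed to 10 μM compound for 18 h in 5% serum. Caspase 3 activation and cell cycle proteins examined by western blot.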
# PC-9 [6] = assay: Induction of apoptosis in human PC9 cells assessed as reduction in cyclin D1 expression at 10 uM after 18 hrs by Western blot analysis; type: functional, cell-based; procedure, shortened: as §1
# NB-4 = assay: Induction of differentiation in human NB4 cells at 500 nM after 24 hrs in presence of ATRA by CD11c staining-based flow cytometric analysis; type: functional, cell-based
# Procedure, shortened: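 NB4 exposed to 0.5 μM compound together with 1 μM ATRA for 24 h. Cells stained with PE-conjugated CD11c (mouse IgG1-PE control) for 1 h at 4 °C in the dark, washed, resuspended in PBS with propidium iodide (0.25 μg/mL), then analysed by flow cytometry. Biological triplicates, mean ± S.E.M.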
# NCI-H929 [7] = assay: Cytotoxicity against human NCI-H929 cells after 48 hrs by MTT assay; type: functional, cell-based; settings: NCI-H929, 48 h
# Procedure, shortened: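 Cells (NCI-H929 in RPMI-1640 GlutaMAX; SCC4 in DMEM GlutaMAX; 10% FBS, 37 °C, 5% CO2) treated with increasing concentrations for 48 h. IC50 is the mean of three independent experiments.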
# Ca9-22 = assay: Cytotoxicity against human Ca9-22 cells after 24 hrs by MTT assay; type: functional, cell-based; settings: Ca9-22, 24 h
# NCI-H929 [8] = assay: Induction of apoptosis in human NCI-H929 cells at 500 nM after 48 hrs by Annexin V/propidium iodide staining-based flow cytometric analysis relative to control; type: functional
# Procedure, shortened: (§2)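 Seeding density: NCI-H929 and Ca9.22 at 30×10^4 cells/mL, SCC4 at 15×10^4 cells/mL. Cells exposed 48 h to compound (500 nM; 50 μM in SCC4 for one compound) or vehicle (1% EtOH v/v). Annexin V/PI staining, flow cytometry, 10,000 cells gated on vehicle-treated cells. Three independent experiments, mean ± S.E.M, T-test.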
# SCC-4 = assay: Induction of apoptosis in human SCC4 cells at 500 nM after 48 hrs by Annexin V/propidium iodide staining-based flow cytometric analysis relative to control; type: functional; procedure, shortened: as §2
# HL-60 [9] = assay: Induction of autophagy in human HL60 cells assessed as increase in LC3B-2 levels at 10 uM after 105 mins in presence of lysosomal inhibitor chloroquine by immunoblot analysis; type: functional, cell-based
# Procedure, shortened: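 HL-60 in serum-supplemented RPMI 1640, or starved in Earle's Balanced Salts for 15 min beforehand, then treated with 10 μM compound with or without 40 μM chloroquine for 1 h 45 min or 16 h. LC3B-II measured by immunoblot, densitometry normalized to actin, three independent experiments, Student's T-test.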
# [10] = Solubility of compound in pH 3 aqueous solution after 12 hrs by HPLC analysis; type: physicochemical
# Tubulin (Homo sapiens) [11] = molecular target: T1, Tubulin (Homo sapiens); assay: Displacement of podophyllotoxin from tubulin (unknown origin) by ultracentrifugation method; type: protein-complex assay
# Tubulin (Homo sapiens) [12] = molecular target: T1, Tubulin (Homo sapiens); assay: Binding affinity to tubulin (unknown origin) by analytical ultracentrifugation
smiles,measurement,setting,value
CC(=O)OC1=C(c2cccc3ncccc23)Oc2cc3ccccc3cc2-n2cccc21,IC50,HL-60 [1],294 nM
same,inhibition,Tubulin (Homo sapiens) [2],Active
same,IC50,[3],92 nM
same,Ratio IC50,[4],2
same,Activity,HCC827,inactive
same,Activity,PC-9 [5],Active
same,Activity,PC-9 [6],Active
same,Activity,NB-4,Active
same,IC50,NCI-H929 [7],363 nM
same,IC50,Ca9-22,31.6 µM
same,Activity,NCI-H929 [8],>40%
same,Activity,SCC-4,>40%
same,Activity,HL-60 [9],Active
same,solubility at 12 h,[10],210 µM
same,inhibition,Tubulin (Homo sapiens) [11],Active
same,Kb,Tubulin (Homo sapiens) [12],7 ×10⁷ /M
